Legend:
[1] = test system: Rattus norvegicus; experiment: Antiulcerogenic activity against acetic acid-induced ulcerative colitis in albino rat assessed as ratio of wet weight and length at 12.5 mmol/kg, po; format: functional
Method in brief: (§1)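 Male albino rats (190–200 g, n = 5 per group) received drug in DMSO by orogastric cannula daily for 5 days, with the last dose 2 h before colitis. After a 36 h fast and under ether, 4% acetic acid (5 ml/kg) was instilled 8 cm intrarectally. At 24 h, the distal 8 cm colon was scored for wet weight/length, ulcer area (1 mm² grid count), and ulcer index (lesion score 0–4 plus area).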

[2] = test system: Rattus norvegicus; experiment: Antiulcerogenic activity against acetic acid-induced ulcerative colitis in albino rat assessed as ulcer index at 12.5 mmol/kg, po; format: functional; method in brief: as §1
[3] = Toxicity in po dosed albino rat; format: organism-based; settings: in vivo
[4] = test system: Rattus norvegicus; experiment: Antiulcerogenic activity against acetic acid-induced ulcerative colitis in albino rat assessed as ulcer area at 12.5 mmol/kg, po; format: functional; method in brief: as §1
[5] = test system: Candida albicans; experiment: Antifungal activity agaisnt Candida albicans ATCC 10231 by agar diffusion method
[6] = test system: Bacillus subtilis; experiment: Antibacterial activity agaisnt Bacillus subtilis MTCC 1456 by agar diffusion method; format: functional
Method in brief: (§2)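 Mueller Hinton agar (pH 7.4) was seeded with 24-h cultures adjusted to 0.5 McFarland. Compounds were prepared as 10 mg/ml stocks in DMF and added to 6 mm wells. DMF served as the negative control. Plates were incubated at 35 °C for 24 h, and the diameter of the growth inhibition zone was read in mm with a caliper.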

[7] = test system: Staphylococcus aureus; experiment: Antibacterial activity agaisnt Staphylococcus aureus MTCC 3160 by agar diffusion method; format: functional; method in brief: as §2
[8] = test system: Escherichia coli; experiment: Antibacterial activity agaisnt Escherichia coli MTCC 8739 by agar diffusion method; format: functional; method in brief: as §2

Compound | Ratio [1] | Activity [2] [no unit] | LD50 [3] [mg/kg] | ulcer area [4] [cm2] | diameter of the inhibition zone (DIZ) [5] [mm] | diameter of the inhibition zone (DIZ) [6] [mm] | diameter of the inhibition zone (DIZ) [7] [mm] | diameter of the inhibition zone (DIZ) [8] [mm]
COc1ccc(NS(=O)(=O)c2c(O)c(C(=O)O)c(OC)c3ccoc23)cc1 | 120.1 | 8.7 | 396 | 5.1 | 8 | 10 |  | 
COc1c(C(=O)O)c(O)c(S(=O)(=O)Nc2ccccc2)c2occc12 | 119.9 | 8.5 | 396 | 5.1 | 15 | 12 |  | 
COc1c(C(=O)O)c(O)c(/N=N/c2ccc(S(=O)(=O)Nc3ccccn3)cc2)c2occc12 | 95.2 | 6.7 | 410 | 3.9 | 22 | 12 | 10 | 12
COc1c(C(=O)O)c(O)c(S(N)(=O)=O)c2occc12 | 103.4 | 7.4 | 400 | 4.4 | 14 | 8 | 8 | 8
COc1c(C(=O)O)c(O)c(S(=O)(=O)Cl)c2occc12 | 112 | 8.1 | 390 | 4.7 | 20 | 8 | 8 | 8
COc1c(C(=O)O)c(O)c(S(=O)(=O)Nc2ccc(Cl)cc2)c2occc12 | 112 | 8.2 | 410 | 4.8 | 12 |  |  | 12
COc1c(C(=O)O)c(O)c(/N=N/c2ccccc2)c2occc12 | 84.5 | 4.8 | 410 | 2.6 | 18 | 10 | 8 | 10
C[C@@H]1[C@H](O)[C@@H](C)/C=C/C=C/C=C/C=C/C=C/C=C/C=C/[C@H](O[C@@H]2O[C@H](C)[C@@H](O)[C@H](N)[C@@H]2O)C[C@@H]2O[C@](O)(C[C@@H](O)C[C@@H](O)[C@H](O)CC[C@@H](O)C[C@@H](O)CC(=O)O[C@H]1C)C[C@H](O)[C@H]2C(=O)O [AMPHOTERICIN B] |  |  |  |  | 20 |  |  | 
O=C(O)c1cc(/N=N/c2ccc(S(=O)(=O)Nc3ccccn3)cc2)ccc1O [SULFASALAZINE] | 79 | 3.7 |  | 2.1 | 7 | 25 | 30 | 8
COc1c(C(=O)O)c(O)c(NS(=O)(=O)c2ccc(C)cc2)c2occc12 | 98.6 | 7.6 | 400 | 4.3 | 15 | 10 |  | 
COc1c(C(=O)O)c(O)c(S(=O)(=O)Nc2ccc(C)cc2)c2occc12 | 111 | 8.1 | 396 | 4.7 | 10 |  | 8 | 12
COc1c(C(=O)O)c(O)c(S(=O)(=O)Nc2ccc(Cl)cc2Cl)c2occc12 | 110 | 8.2 | 410 | 4.8 | 8 |  |  | 
COc1c(C(=O)O)c(O)c(NS(=O)(=O)c2ccc(Cl)cc2)c2occc12 | 86.4 | 4.6 | 390 | 2.6 | 8 | 12 |  | 
COc1c(C(=O)O)c(O)cc2occc12 |  |  |  |  | 8 |  |  | 
COc1c(C(=O)O)c(O)c(NS(=O)(=O)c2ccccc2)c2occc12 | 99.1 | 7.4 | 400 | 4.4 | 10 | 10 |  | 
COc1c(C(=O)O)c(O)c(N)c2occc12 | 90 | 5.5 | 396 | 3.3 | 8 | 8 | 8 | 10
